Test [1] concerns MEF. Description: Cytotoxicity against mouse MEF cells after 72 hrs by MTT assay. The test is classed as ADME, cell-based. For orientation: Tetrazolium dyes change colour on reduction, which living cells bring about.
Test [2] has as its system A549. In words: Selectivity index, ratio of IC50 for mouse MEF cells to IC50 for human A549 cells. The test is classed as functional.
The target of test [3] is Histone deacetylase 2 (Homo sapiens, UniProt Q92769). In words: Inhibition of recombinant HDAC2 (unknown origin) after 10 mins by fluorimetric analysis.
Histone deacetylase 2, sequence (Q92769 whole entry): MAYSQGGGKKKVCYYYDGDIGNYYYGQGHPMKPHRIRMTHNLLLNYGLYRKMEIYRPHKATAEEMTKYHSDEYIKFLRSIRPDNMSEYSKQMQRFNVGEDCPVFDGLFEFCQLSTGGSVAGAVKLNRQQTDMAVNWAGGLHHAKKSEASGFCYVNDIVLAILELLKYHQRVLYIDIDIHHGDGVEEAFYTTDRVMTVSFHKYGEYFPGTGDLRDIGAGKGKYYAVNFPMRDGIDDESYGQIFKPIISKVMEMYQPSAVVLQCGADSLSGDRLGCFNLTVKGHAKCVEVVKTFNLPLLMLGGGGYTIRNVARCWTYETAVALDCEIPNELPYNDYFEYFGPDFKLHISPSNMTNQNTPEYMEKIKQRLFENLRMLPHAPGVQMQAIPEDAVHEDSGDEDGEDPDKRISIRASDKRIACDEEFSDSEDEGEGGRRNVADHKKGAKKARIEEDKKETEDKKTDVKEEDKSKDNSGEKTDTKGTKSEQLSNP
The target of test [4] is T1, Protein deacetylase HDAC6 (Homo sapiens, UniProt Q9UBN7).
T1 sequence (Q9UBN7 whole entry): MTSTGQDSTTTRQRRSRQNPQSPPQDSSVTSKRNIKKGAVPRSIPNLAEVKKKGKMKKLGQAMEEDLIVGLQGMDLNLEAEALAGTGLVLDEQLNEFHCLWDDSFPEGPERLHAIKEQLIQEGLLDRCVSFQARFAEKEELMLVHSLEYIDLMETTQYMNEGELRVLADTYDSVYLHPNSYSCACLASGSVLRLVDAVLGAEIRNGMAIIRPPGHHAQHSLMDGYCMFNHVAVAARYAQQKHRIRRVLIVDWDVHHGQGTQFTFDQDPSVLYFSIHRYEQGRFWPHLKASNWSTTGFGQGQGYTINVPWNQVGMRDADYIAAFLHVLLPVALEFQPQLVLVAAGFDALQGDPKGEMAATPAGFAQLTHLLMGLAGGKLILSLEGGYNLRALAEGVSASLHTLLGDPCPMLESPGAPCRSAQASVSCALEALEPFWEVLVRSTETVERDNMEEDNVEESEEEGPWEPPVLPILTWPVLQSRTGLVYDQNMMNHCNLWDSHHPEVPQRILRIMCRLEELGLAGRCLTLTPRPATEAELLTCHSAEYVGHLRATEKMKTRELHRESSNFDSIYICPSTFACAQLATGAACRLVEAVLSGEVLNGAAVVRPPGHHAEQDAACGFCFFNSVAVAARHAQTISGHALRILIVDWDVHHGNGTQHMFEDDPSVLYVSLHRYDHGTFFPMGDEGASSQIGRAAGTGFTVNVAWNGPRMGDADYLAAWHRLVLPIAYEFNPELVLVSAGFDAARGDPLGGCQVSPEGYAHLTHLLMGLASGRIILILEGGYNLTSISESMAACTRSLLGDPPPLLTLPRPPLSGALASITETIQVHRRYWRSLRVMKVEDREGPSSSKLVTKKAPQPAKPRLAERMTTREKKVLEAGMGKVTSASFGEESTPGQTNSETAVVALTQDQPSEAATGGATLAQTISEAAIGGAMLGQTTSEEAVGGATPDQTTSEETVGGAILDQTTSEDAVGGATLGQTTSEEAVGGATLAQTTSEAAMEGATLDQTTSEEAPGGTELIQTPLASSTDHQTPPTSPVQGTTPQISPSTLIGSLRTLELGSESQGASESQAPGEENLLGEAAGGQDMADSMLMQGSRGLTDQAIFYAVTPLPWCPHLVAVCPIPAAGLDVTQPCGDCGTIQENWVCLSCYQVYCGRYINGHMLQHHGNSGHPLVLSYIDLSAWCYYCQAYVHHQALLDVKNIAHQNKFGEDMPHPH
In words: Inhibition of recombinant HDAC6 (unknown origin) after 10 mins by fluorimetric analysis.

The target in test [5] is Histone deacetylase 1 (Homo sapiens, UniProt Q13547). Description: Inhibition of recombinant HDAC1 (unknown origin) after 10 mins by fluorimetric analysis.
Histone deacetylase 1, sequence (Q13547 whole entry): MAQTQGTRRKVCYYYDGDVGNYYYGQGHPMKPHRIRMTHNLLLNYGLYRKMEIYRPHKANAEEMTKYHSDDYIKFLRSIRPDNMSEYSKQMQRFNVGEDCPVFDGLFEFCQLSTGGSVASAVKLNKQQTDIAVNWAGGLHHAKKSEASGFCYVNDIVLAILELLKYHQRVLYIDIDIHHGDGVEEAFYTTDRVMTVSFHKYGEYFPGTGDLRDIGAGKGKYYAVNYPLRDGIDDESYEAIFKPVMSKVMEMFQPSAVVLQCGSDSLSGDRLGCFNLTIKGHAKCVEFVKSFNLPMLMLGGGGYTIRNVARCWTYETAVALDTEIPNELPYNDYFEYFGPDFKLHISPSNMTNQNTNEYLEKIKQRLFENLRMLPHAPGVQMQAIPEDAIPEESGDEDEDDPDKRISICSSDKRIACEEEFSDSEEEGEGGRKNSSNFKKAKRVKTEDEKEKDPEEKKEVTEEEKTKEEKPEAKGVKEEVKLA
Test [6] deals with Histone deacetylase (Homo sapiens) (UniProt Q13547+O15379+Q9UBN7+Q92769+Q9UQL6+Q8WUI4+Q9BY41+Q96DB2+P56524+Q9UKV0+Q969S8). Description: Inhibition of class 1 HDAC in human A549 cells assessed as increase in histone acetylation after 24 hrs by Western blotting analysis. The test is classed as cell-based. The method, boiled down:
(§1)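 A549 cells (DMEM, 10% FBS, penicillin/streptomycin, 5% CO2) exposed to compounds at indicated doses for 24 h. Cells lysed on ice, total lysates run on SDS–PAGE and immunoblotted with antibodies to acetyl-histone H3, acetyl-tubulin and actin. Loading normalised to β-actin.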
(In western blotting, separated proteins are transferred to a membrane and probed.)

Test [7] concerns the target T2, 3-hydroxy-3-methylglutaryl-coenzyme A reductase (Homo sapiens, UniProt P04035).
T2 sequence (P04035 whole entry): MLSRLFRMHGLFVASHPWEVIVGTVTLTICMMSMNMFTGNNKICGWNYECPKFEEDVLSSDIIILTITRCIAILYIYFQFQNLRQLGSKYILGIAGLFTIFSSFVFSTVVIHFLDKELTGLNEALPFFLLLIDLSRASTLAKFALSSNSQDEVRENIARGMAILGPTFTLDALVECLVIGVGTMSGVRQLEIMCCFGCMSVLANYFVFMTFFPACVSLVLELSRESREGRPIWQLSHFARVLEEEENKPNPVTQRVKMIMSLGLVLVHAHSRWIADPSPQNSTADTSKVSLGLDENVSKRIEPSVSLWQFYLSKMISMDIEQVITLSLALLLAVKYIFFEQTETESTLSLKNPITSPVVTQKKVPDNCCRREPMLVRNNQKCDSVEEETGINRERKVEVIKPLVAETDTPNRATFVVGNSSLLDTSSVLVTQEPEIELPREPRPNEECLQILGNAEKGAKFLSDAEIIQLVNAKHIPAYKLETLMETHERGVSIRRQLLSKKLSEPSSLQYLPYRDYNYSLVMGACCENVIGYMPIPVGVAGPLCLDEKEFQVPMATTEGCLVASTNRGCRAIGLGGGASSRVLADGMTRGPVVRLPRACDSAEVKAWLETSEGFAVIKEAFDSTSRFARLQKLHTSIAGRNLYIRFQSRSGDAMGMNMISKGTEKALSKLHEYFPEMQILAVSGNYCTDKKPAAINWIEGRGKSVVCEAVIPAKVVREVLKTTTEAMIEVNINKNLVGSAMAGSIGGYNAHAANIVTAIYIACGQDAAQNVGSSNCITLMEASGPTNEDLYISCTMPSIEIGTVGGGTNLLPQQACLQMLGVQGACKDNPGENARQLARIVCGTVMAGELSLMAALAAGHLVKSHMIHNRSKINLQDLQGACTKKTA
Description: Inhibition of HMG-CoA reductase in human A549 cells after 5 mins by spectrophotometric analysis.

Test [8] addresses T2, 3-hydroxy-3-methylglutaryl-coenzyme A reductase. In words: Inhibition of recombinant HMG-CoA reductase (unknown origin) after 10 mins by spectrophotometric analysis.
For test [9], the system named is A549. In words: Selectivity index, ratio of IC50 for human HS68 cells to IC50 for human A549 cells. The test is classed as functional.
Test [10] addresses T3, Protein deacetylase HDAC6 (Homo sapiens) (UniProt Q9UBN7).
T3 sequence (whole entry): T1 sequence (Q9UBN7 whole entry)
In words: Inhibition of HDAC6 in human A549 cells assessed as increase in tubulin acetylation after 24 hrs by Western blotting analysis. The test is classed as cell-based. The method, boiled down:
as §1

For test [11], the system named is Hs68. Description: Cytotoxicity against human HS68 cells after 72 hrs by MTT assay. The test is classed as ADME, cell-based. Conditions: Hs68, 72 h.
Test [12] deals with A549. Description: Cytotoxicity against human A549 cells after 72 hrs by MTT assay. The conditions noted are these: A549, 72 h. The test is classed as functional, cell-based.

Molecules are shown by their SMILES. Bounds are passed on as bounds.

A word on the IC50: it is the point on the concentration scale where inhibition reaches its midpoint.

Compound `CC(C)c1c(C(=O)Nc2ccccc2)c(-c2ccccc2)c(-c2ccc(F)cc2)n1CC[C@@H](O)C[C@@H](O)CC(=O)O` [ATORVASTATIN] returned an IC50 in test [1] of 30700 nM.

On to `CCC(C)(C)C(=O)O[C@H]1C[C@@H](C)C=C2C=C[C@H](C)[C@H](CC[C@@H](O)C[C@@H](O)CC(=O)NO)[C@H]21`, for which the “Ratio IC50” value in test [2] and in test [9] was over 5 throughout. For the same compound, the IC50 was 414 nM in test [3]; 69.5 nM in test [4]; 63.4 nM in test [5]; over 100000 nM in [1]; 7900 nM in [7]; 13.1 nM in test [8]. The compound also yielded an IC50 in [11] of over 100000 nM. Also, the inhibition result in test [6] and in [10] was “Dose-dependent effect” each time.

For `C[C@H]1C=C2C=C[C@H](C)[C@H](CC[C@@H]3C[C@@H](O[Si](C)(C)C(C)(C)C)CC(=O)O3)[C@H]2[C@@H](OC(=O)NCCCCCCC(=O)NO)C1`, the results for the IC50 in test [3], in test [4] and in test [5] were 658 nM, 140 nM and 122 nM, respectively.

On to `CC[C@H](C)C(=O)O[C@H]1C[C@@H](C)C=C2C=C[C@H](C)[C@H](CC[C@@H]3C[C@@H](O)CC(=O)O3)[C@H]21` [LOVASTATIN], for which the IC50 in test [1] turned out to be 35000 nM; in test [11], 23200 nM.

As for `C[C@H]1C=C2C=C[C@H](C)[C@H](CC[C@@H]3C[C@@H](O[Si](C)(C)C(C)(C)C)CC(=O)O3)[C@H]2[C@@H](OC(=O)Nc2ccc(-c3cn(CCCCCCC(=O)NO)nn3)cc2)C1`, the IC50 in test [3] stood at 463 nM; in test [4], 127 nM; in [5], 159 nM. Also, the inhibition entry in test [6] and in [10] was “Dose-dependent effect” in each case.

For the compound `CC[C@H](C)C(=O)O[C@H]1C[C@@H](C)C=C2C=C[C@H](C)[C@H](CC[C@@H](O)C[C@@H](O)CC(=O)NO)[C@H]21`, the “Ratio IC50” value in [2] and in test [9] was over 5.6 in each case. Further, the IC50 in test [3] is 468 nM; in test [4], 51 nM; in test [5], 64.8 nM; in test [1] it was over 100000 nM; in test [7], 15900 nM; in test [8], 16.8 nM. In test [11], the IC50 was over 100000 nM. For the same compound, the inhibition result in test [6] and in test [10] was “Dose-dependent effect” each time.

`CCC(C)(C)C(=O)O[C@H]1C[C@@H](C)C=C2C=C[C@H](C)[C@H](CC[C@@H]3C[C@@H](O)CC(=O)O3)[C@H]21` [SIMVASTATIN]: the “Ratio IC50” value amounted to 2.3 in test [2] and 1.6 in [9]. The IC50 in test [1] is 36700 nM; in test [12], 16300 nM; in test [11] it was 26400 nM.

Consider `O=C(CCCCCCC(=O)Nc1ccccc1)NO` [VORINOSTAT], for which, in test [8], the IC50 was over 10000 nM.

For `CC(C)c1nc(N(C)S(C)(=O)=O)nc(-c2ccc(F)cc2)c1/C=C/[C@@H](O)C[C@@H](O)CC(=O)NO`, the inhibition entry in test [6] and in [10] was “Dose-dependent effect” in each case. The compound further displayed an IC50 in [7] of 14900 nM.

As for `CC(C)c1c(C(=O)Nc2ccccc2)c(-c2ccccc2)c(-c2ccc(F)cc2)n1CC[C@@H](O)C[C@@H](O)CC(=O)NO`, the “Ratio IC50” value in test [2] and in [9] was over 5.7 each time. Moreover, the IC50 in test [4] was 86.6 nM; in [5], 123 nM; in test [1] it was over 100000 nM; in [7], 5700 nM; in test [8] it was 12.3 nM; in test [11], over 100000 nM. The inhibition entry in [6] and in test [10] was “Dose-dependent effect” throughout.

Turning to `C[C@H]1C=C2C=C[C@H](C)[C@H](CC[C@@H]3C[C@@H](O[Si](C)(C)C(C)(C)C)CC(=O)O3)[C@H]2[C@@H](OC(=O)NCc2ccc(-c3cn(CCCCCCC(=O)NO)nn3)cc2)C1`, the IC50 in test [3] was found to be 882 nM; in test [4] it was 34 nM; in test [5] it was 125 nM. Besides, the inhibition result in test [6] and in [10] was “Dose-dependent effect” each time.

(Values after ChEMBL document CHEMBL2346500, “Design and synthesis of dual-action inhibitors targeting histone deacetylases and 3-hydroxy-3-methylglutaryl coenzyme A reductase for cancer treatment” (J Med Chem, 2013).)
